What was measured:
[1] = target: D(2) dopamine receptor (Bos taurus, UniProt P20288); assay: Displacement of [3H]Spiperone from dopamine D2 receptor in bovine caudate nuclei synaptosomal membrane by liquid scintillation spectrometry
Summary of the method: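 Membranes (0.7 mg/ml protein) incubated 20 min at 37 °C with 0.2 nM [3H]spiperone and 8–10 test compound concentrations (10^-5–10^-10 M). Ketanserin […] blocks 5-HT2 sites. Nonspecific binding defined with […] (+)-butaclamol. GF/C filtration, scintillation counting. Ki; 3–4 experiments in triplicate.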

[2] = Displacement of [3H]8-OH-DPAT from 5HT1A receptor in bovine hippocampi synaptosomal membrane by liquid scintillation spectrometry; type: tissue-based, Bos taurus, Hippocampus
[3] = target: D(1A) dopamine receptor (Bos taurus, UniProt Q95136); assay: Displacement of [3H]SCH23390 from dopamine D1 receptor in bovine caudate nuclei synaptosomal membrane by liquid scintillation spectrometry
Sequence of D(1A) dopamine receptor (Q95136 whole entry): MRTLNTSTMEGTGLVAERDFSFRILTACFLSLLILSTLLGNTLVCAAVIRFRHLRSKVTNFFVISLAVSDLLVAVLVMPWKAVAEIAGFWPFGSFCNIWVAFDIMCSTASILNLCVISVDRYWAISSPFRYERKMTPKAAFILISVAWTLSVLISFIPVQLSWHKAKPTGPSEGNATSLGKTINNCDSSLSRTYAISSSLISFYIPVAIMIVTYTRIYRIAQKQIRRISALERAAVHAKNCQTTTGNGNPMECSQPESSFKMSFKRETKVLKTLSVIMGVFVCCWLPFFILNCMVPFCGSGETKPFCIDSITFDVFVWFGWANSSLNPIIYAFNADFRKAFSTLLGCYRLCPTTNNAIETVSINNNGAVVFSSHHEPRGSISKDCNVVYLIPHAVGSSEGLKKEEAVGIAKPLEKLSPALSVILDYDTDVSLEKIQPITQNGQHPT

Sequence of D(2) dopamine receptor (P20288 whole entry): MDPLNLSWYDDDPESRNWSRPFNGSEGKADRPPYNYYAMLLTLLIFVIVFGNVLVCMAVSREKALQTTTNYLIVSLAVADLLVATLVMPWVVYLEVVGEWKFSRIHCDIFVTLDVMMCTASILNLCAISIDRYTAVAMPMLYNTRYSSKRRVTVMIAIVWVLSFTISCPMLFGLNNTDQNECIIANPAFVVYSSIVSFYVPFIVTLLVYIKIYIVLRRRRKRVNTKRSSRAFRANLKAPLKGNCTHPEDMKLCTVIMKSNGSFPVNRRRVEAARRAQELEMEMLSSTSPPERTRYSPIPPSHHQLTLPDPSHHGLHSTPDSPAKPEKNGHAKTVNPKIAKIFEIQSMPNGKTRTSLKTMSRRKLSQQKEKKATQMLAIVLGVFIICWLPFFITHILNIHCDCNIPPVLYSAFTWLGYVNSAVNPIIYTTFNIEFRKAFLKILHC

Row | Compound | Ki [1] | Ki [2] | Ki [3]
1 | COc1ccccc1N1CCN(CCc2ccc3nc[nH]c3c2)CC1 | 13.1 nM | 20.3 nM | 
2 | FC(F)(F)c1cccc(N2CCN(CCc3cc(Cl)c4nc[nH]c4c3)CC2)c1 | 200 nM | 20.7 nM | > 1000 nM
3 | Clc1ccccc1N1CCN(CCc2ccc3nc[nH]c3c2)CC1 | 59.7 nM | 243 nM | 
4 | Clc1ccccc1N1CCN(CCc2cc(Cl)c3nc[nH]c3c2)CC1 | 19.1 nM | 45.6 nM | > 1000 nM
5 | c1ccc(N2CCN(CCc3ccc4nc[nH]c4c3)CC2)cc1 | 138 nM | 197 nM | > 1000 nM
6 | Clc1cc(CCN2CCN(c3ncccn3)CC2)cc2[nH]cnc12 | 550 nM | 530 nM | > 1000 nM
7 | Clc1ccccc1N1CCN(CCc2cc(Br)c3nc[nH]c3c2)CC1 | 84.7 nM | 89.6 nM | > 1000 nM
8 | Brc1cc(CCN2CCN(c3ccccc3)CC2)cc2[nH]cnc12 | 61.9 nM | 24.1 nM | > 1000 nM
9 | FC(F)(F)c1cccc(N2CCN(CCc3cc(Br)c4nc[nH]c4c3)CC2)c1 | 5.77 nM | 0.14 nM | > 1000 nM
10 | Clc1cc(CCN2CCN(c3ccccc3)CC2)cc2[nH]cnc12 | 84.7 nM | 89.6 nM | > 1000 nM
11 | COc1ccccc1N1CCN(CCc2cc(Cl)c3nc[nH]c3c2)CC1 | 5.49 nM | 5.2 nM | > 1000 nM
12 | c1cnc(N2CCN(CCc3ccc4nc[nH]c4c3)CC2)nc1 | > 1000 nM | > 1000 nM | 
13 | COc1ccccc1N1CCN(CCc2cc(Br)c3nc[nH]c3c2)CC1 | 0.56 nM | 1.4 nM | > 1000 nM
14 | FC(F)(F)c1cccc(N2CCN(CCc3ccc4nc[nH]c4c3)CC2)c1 | 273 nM | 33 nM | > 1000 nM
15 | Brc1cc(CCN2CCN(c3ncccn3)CC2)cc2[nH]cnc12 | 26.7 nM | 129 nM | > 1000 nM

Reference: ChEMBL document CHEMBL1158167, “Synthesis, binding properties and receptor docking of 4-halo-6-[2-(4-arylpiperazin-1-yl)ethyl]-1H-benzimidazoles, mixed ligands of D2 and 5-HT1A receptors” (Eur J Med Chem, 2008)
